Mcl1 Noxa PPI = Mcl-1/Noxa binding inhibitors, primary screen, biochemical, TR-FRET, 1536-well | inhibition, % at 21.7 µM | TR-FRET Mcl-1/Noxa peptide binding, 2 h | hit rate 1.5% among 220,000;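 active = compounds that cut the protein-peptide binding signal by more than 50% relative to plate controls in a single-dose test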;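 note: His-tagged Mcl-1 with rhodamine Noxa BH3 peptide and terbium anti-His antibody; 0% = Mcl-1 plus Noxa peptide wells and 100% = peptide-only wells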
14-3-3 Bad PPI = inhibitors of 14-3-3 zeta/Bad binding, primary screen, biochemical, TR-FRET, bovine 14-3-3 zeta. 14-3-3 protein zeta/delta (Bos taurus), P63103. hit rate 0.71% among 220,000. TR-FRET 14-3-3zeta/Dy647-pBad peptide displacement, 1 h. inhibition, % at 21.7 µM;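 active = inhibition above about 70%, limit read from the data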;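 note: 0% = full 14-3-3 plus peptide FRET controls and 100% = background without 14-3-3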
Hck Nef HTS = inhibitors of Nef-activated human Hck kinase, primary screen, biochemical, Z-Lyte FRET, 384-well, Hck-YEEI; Tyrosine-protein kinase HCK (Homo sapiens), P08631; Recombinant Hck-YEEI plus Nef, Z-Lyte FRET kinase assay; inhibition, % at 20 µM; hit rate 0.68% among 220,000; AID 463187, 2010;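 active = Hck-Nef kinase inhibition above about 50%, limit read from the data; inactive = inhibition below that limit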;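 note: 0% = DMSO with Hck plus Nef and 100% = Hck alone without Nef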
Target sequence (P08631 whole entry, looked up): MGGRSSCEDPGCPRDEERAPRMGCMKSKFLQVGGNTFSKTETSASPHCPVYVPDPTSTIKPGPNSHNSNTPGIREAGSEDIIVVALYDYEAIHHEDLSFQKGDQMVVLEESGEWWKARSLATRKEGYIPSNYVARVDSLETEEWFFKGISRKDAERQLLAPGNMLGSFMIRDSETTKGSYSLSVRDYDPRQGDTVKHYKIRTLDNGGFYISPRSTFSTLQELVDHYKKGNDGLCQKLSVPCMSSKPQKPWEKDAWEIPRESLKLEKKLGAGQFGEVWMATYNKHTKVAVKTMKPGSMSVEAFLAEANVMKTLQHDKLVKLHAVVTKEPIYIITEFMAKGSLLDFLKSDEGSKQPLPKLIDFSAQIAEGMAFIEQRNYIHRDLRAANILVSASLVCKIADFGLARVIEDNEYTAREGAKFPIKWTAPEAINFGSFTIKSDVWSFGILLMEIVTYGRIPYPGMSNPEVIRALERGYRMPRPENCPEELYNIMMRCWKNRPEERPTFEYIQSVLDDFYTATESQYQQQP
Mcl1 Bid PPI = Mcl-1/Bid binding inhibitors, primary screen, biochemical, TR-FRET, 1536-well | TR-FRET Mcl-1/Bid-Dy647 peptide binding | Induced myeloid leukemia cell differentiation protein Mcl-1 (Homo sapiens), Q07820 | inhibition, % at 21.7 µM | hit rate 0.97% among 220,000;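 active = compounds that cut the binding signal by more than half at the single screening dose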;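 note: His-tagged Mcl-1 with europium anti-His antibody binding Bid BH3 peptide; 0% = Mcl-1 plus peptide wells and 100% = peptide-only wells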
Bim-Mcl-1 = inhibitors of Bim peptide binding to Mcl-1, primary screen, biochemical, bead-based flow cytometry, multiplex; Induced myeloid leukemia cell differentiation protein Mcl-1 (Homo sapiens), Q07820; Bim peptide-Mcl-1 binding; inhibition, % at 10 µM; hit rate 0.1% among 190,000; AID 1009, 2008; in the data active = inhibition above about 40%;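 note: 0% = no compound tracer wells and 100% = peptide blocker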
Calb biofilm kill = clotrimazole potentiators killing C. albicans biofilm, primary screen, 4-compound mixtures | C. albicans biofilm persisters + clotrimazole, fluorescence viability; primary screen in compound mixtures of four per well | inhibition, % at 7.6 µM | hit rate 0.02% among 120,000;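 active = inhibition above 30.3% in the primary screen of four-compound pools, then above 30% when the compound was retested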;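 note: compounds exposed to preformed 24 h biofilms for 48 h; 0% = untreated biofilm control and 100% = clotrimazole plus chlorhexidine kill blank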
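Test system: C. albicans CAF4-2 wild-type biofilms; buffer or medium: RPMI/MOPS medium, pH 7.0; schedule: 24 h biofilm formation, then 48 h compound exposure, 37 °C; detection: Alamar Blue fluorescence; measure: percent inhibition of biofilm viability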
Hck Nef conf = retest of Hck:Nef kinase inhibitor hits, confirmation, biochemical, Z-Lyte FRET, 384-well, p-Tyr peptide counterscreen; Recombinant Hck-YEEI:Nef, Z-Lyte FRET kinase assay; calls only at 10 µM; shares compounds with Hck Nef HTS; hit rate 28% among 1,300;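 active = average inhibition of at least 50%, with Z-scores no higher than 3 in both the phospho-tyrosine peptide and fluorescence counterscreens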
Starred values were filed as active, the others as inactive; i = inactive; x = not tested or not shown; + = active, no number; [ ] = dose if it differs, or a comment. In the library only some 3.2% were active in any assay of this set; here they are far more common.

SMILES	Mcl1 Noxa PPI	14-3-3 Bad PPI	Hck Nef HTS	Mcl1 Bid PPI	Bim-Mcl-1	Calb biofilm kill	Hck Nef conf
COc1cc(/C=C2/C(=N)N3C(c4ccccc4)=CSC3=NC2=O)ccc1OCC(=O)O	36.6	6.2	79.0*	10.9	x	5.8	+
O=c1/c(=C\c2cc([N+](=O)[O-])cc([N+](=O)[O-])c2O)sc2nc3ccccc3n12	105.2*	75.0*	70.8*	91.2*	-1.0	20.7	+
CSc1n[nH]c(=O)n1C1CCCCC1	-7.5	-15.2	16.0	-3.5	x	12.9	x
CC(=O)Nc1nc(-c2ccc(Cl)cc2)nc(C)c1C(C)=O	20.3	85.7*	0.8	-13.1	-1.0	x	x
CC(=O)Nc1sc(NC(=O)c2ccc(Cl)cc2)nc1-c1cccs1	30.6	-7.4	0.1	-18.8	-1.0	x	x
O=C(CN(Cc1cccs1)C(=O)CNS(=O)(=O)c1ccc(Cl)cc1)NCC1CCCO1 (stereo not drawn)	-15.9	-2.8	53.4*	-27.9	0.0	7.4	i
COc1ccc(Nc2nc(-c3cccc([N+](=O)[O-])c3)nc3ccccc23)c(OC)c1	27.1	17.5	1.2	33.7	-6.0	11.5	x
Cc1cc(Cl)ccc1N=c1ssnc1Cl	24.6	40.0	-2.0	-10.4	-1.0	x	x
COCCNc1nc(-c2cc(C)n(CCc3ccc(OC)cc3)c2C)cs1	57.0*	60.4	50.7*	-2.5	1.0	15.2	i
O=[N+]([O-])c1cc(-c2cnc3ccccc3n2)ccc1Cl	-112.7	-4.1	16.5	-34.5	-1.0	4.0	x
Cc1cc(C)c(C)c(S(=O)(=O)Nc2ccccc2C(=O)NCCCN2CCOCC2)c1C	7.3	-5.1	19.0	12.4	-2.0	13.0	x
O=C(Nc1cccc(-c2nc3cccnc3s2)c1)C1c2ccccc2Oc2ccccc21	-34.2	90.9*	102.1*	25.4	-2.0	15.0	+
N=c1c2c(-c3ccccc3)c(-c3ccccc3)oc2ncn1CCN1CCOCC1	-14.8	0.5	77.6*	-10.6	-3.0	x	+
Cc1ccc(/C=c2/sc3n(c2=O)CCCN=3)o1	26.0	-7.2	-3.8	-22.2	15.0	8.2	x
Cc1ccc(C(=O)NC(=S)Nc2ccc(-c3ccc(CO)o3)cc2)cc1	25.6	-10.8	61.0*	13.1	-1.0	2.1	i
COCC(=O)Nc1ncc(S(=O)(=O)c2ccc([N+](=O)[O-])cc2)s1	-0.4	9.7	17.7	67.7*	-1.0	13.4	x
COc1ccc(OC)c(NC(=O)Cn2cc(C#N)c3cc(Br)ccc32)c1	15.4	13.6	69.4*	11.4	-1.0	x	i
O=C(NN1C(=O)/C(=C/C=C/c2ccco2)SC1=S)c1ccncc1	99.5*	70.8*	90.4*	26.1	x	18.5	i
COc1ccc(Cc2nnc(NS(=O)(=O)c3ccc(Cl)cc3)s2)cc1OC	26.2	41.3	23.8	-23.1	-3.0	30.4	x
O=C(c1ccccc1F)N1CCOCC1	7.0	-9.6	15.9	-15.7	0.0	0.3	x
CCOC(=O)/C(C#N)=C1/SC(CCO)C(=O)N1c1ccccc1 (stereo not drawn)	26.3	-6.3	53.6*	-22.2	0.0	x	i
O=C(Oc1ccc(-c2cnc3ccccc3n2)cc1)c1cc([N+](=O)[O-])ccc1Cl	-1.9	69.2	52.7*	32.1	-2.0	x	+
COc1cc(/C=C2\SC(=O)N(Cc3ccc(Cl)cc3)C2=O)cc([N+](=O)[O-])c1O	91.7*	96.4*	51.0*	90.5*	0.0	3.2	i
CCn1nc(C)c(NC(=O)/C=C/c2ccc(OC)c(COc3ccc(Cl)cc3Br)c2)c1C	-3.2	76.9*	98.7*	64.0*	-1.0	15.8	i
O=C(C1CCCN(Cc2ccc3c(c2)OCO3)C1)N1CCCC1 (stereo not drawn)	17.1	11.4	-0.8	28.1	-1.0	x	x
SMILES	Mcl1 Noxa PPI	14-3-3 Bad PPI	Hck Nef HTS	Mcl1 Bid PPI	Bim-Mcl-1	Calb biofilm kill	Hck Nef conf
COc1ccc(CNS(=O)(=O)c2ccc(F)c(C(=O)Nc3ccccc3OC)c2)cc1	9.0	17.5	25.9	6.3	0.0	13.2	x
COc1ccc(NC(=O)CSc2c(C)nn(-c3nnc(C)c(=O)[nH]3)c2C)cc1	13.8	5.9	108.1*	4.3	-1.0	x	i
Cc1ccc(NC(=O)CN2C(=O)S/C(=C\c3cccn3-c3cccc(C(=O)O)c3)C2=O)c(C)c1	92.6*	0.9	78.3*	44.6	4.0	x	+
CCC(=O)Nc1nnc(Sc2ccc(N(C)C)cc2)s1	13.7	1.1	2.6	-44.1	-2.0	x	x
COc1cccc(-c2cc(=O)c3cc(NC(=O)c4ccccc4)ccc3[nH]2)c1	-2.1	-14.7	-1.7	16.9	-4.0	8.1	x
CCCCCN1C(=O)Cn2c(nc3ccccc3c2=O)C1C (stereo not drawn)	-9.4	-2.6	-9.5	-11.7	1.0	16.0	x
COc1cccc(NC(=S)NN2C(C)CCCC2C)c1 (stereo not drawn)	26.6	1.9	3.0	-10.0	-6.0	-3.1	x
Cc1nn(-c2ccccc2)c(C)c1-c1cc(C(=O)N/N=C/c2ccc(O)cc2)[nH]n1	12.7	-2.5	66.3*	-4.2	x	20.8	+
COc1cccc(CN2CCN(C(=O)CC(C)C)CC2)c1	27.9	34.0	-0.8	33.8	1.0	x	x
Cc1cccn2c(=O)c3cc(C#N)c(=NC(=O)c4cccs4)n(CCCOC(C)C)c3nc12	18.9	-9.2	105.9*	2.8	x	9.8	i
CC(C)C(=O)Nc1ccc(NC(=O)c2ccc([N+](=O)[O-])cc2Cl)cc1	-3.8	-13.6	-0.4	-6.5	-4.0	15.4	x
Cc1cc(O)c(C(=O)/C=C/c2cccc([N+](=O)[O-])c2)c(=O)o1	31.2	-7.3	107.6*	-8.1	x	24.7	i
O=C1/C(=C/C=C/c2ccco2)SC(=S)N1c1ccc(O)cc1	102.1*	62.8	97.7*	37.6	x	30.3	+
CCOc1ccc2[nH]c3c(NCCc4ccc(OC)c(OC)c4)ncnc3c2c1	56.7*	-3.1	9.9	-49.3	x	0.0	x
Cn1cc(/C=C(\C#N)C(=O)Nc2cccc([N+](=O)[O-])c2)c2ccccc21	28.9	69.1	61.6*	51.9*	3.0	10.4	i
O=C(CSc1nnc(-c2cccc(S(=O)(=O)N3CCCCC3)c2)o1)c1ccc[nH]1	24.5	4.0	5.8	-27.7	2.0	x	x

Compound activity deposited in PubChem by several laboratories.
